Compound activity: PubChem, Sanford-Burnham Center for Chemical Genomics
mIAP inh: inhibitors of mouse IAP, primary screen, biochemical, luminescence, uHTS. 0.2% of 330,000 active. intestinal alkaline phosphatase [Mus musculus]. purified mouse IAP, CDP-Star luminescence, 30 min. inhibition, % at 10 µM;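 active = inhibition of at least 40% at 10 µM in the primary screen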
bIAP activator: bovine intestinal alkaline phosphatase activators, primary screen, biochemical, bovine IAP, CDP-star luminescence. purified bovine IAP, 30 min; active compounds read high; fold of DMSO-control signal, blank-subtracted. alkaline phosphatase, intestinal [Bos taurus]. 0.17% of 200,000 active. activation factor at 20 µM;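 active = activation factor of 2 or more at 20 µM, a signal rise over negative controls twice the positive control's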
mIAP activ: activators of mouse IAP, primary screen, biochemical, luminescence, uHTS; 0.24% of 330,000 active; activation factor at 10 µM; muIAP, CDP-Star luminescence, 30 min; active compounds read high; 1 = vehicle-only enzyme signal, 0 = enzyme-free wells; intestinal alkaline phosphatase [Mus musculus];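 active = activation factor of at least 2 at 20 µM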
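Assay system: mouse IAP enzyme; Reagent: CDP-Star chemiluminescent phosphatase substrate; Compound: DMSO-dissolved test compounds; Incubation: 30 min, room temperature; Technique: luminescence from enzymatic CDP-Star hydrolysis; Controls: DMSO-only wells and no-enzyme negative control.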
hIAP act: human IAP activators, primary screen, biochemical, luminescence, uHTS. Intestinal-type alkaline phosphatase (Homo sapiens), P09923. purified human IAP, CDP-Star luminescence, 30 min; active compounds read high; 1 = vehicle-only enzyme, 0 = enzyme-free background. activation factor at 10 µM. 0.16% of 330,000 active. AID 2524, 2010;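 active = activation factor of the enzyme at least 2-fold when tested at 20 µM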
Target sequence (P09923 whole entry, looked up): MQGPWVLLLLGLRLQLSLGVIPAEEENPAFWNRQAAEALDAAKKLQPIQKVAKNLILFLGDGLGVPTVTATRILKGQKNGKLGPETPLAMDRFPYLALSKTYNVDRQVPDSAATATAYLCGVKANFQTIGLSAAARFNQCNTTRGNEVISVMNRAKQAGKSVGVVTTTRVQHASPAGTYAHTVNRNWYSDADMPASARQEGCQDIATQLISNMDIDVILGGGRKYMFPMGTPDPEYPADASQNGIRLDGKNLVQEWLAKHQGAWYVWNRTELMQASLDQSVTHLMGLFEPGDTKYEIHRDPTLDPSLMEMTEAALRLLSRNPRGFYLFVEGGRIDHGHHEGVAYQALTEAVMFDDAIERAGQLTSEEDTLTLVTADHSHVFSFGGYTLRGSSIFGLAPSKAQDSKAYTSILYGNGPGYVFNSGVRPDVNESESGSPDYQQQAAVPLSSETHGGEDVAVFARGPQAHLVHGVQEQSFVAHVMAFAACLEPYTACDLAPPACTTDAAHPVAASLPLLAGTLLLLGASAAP
hIAP inh: human IAP inhibitors, primary screen, biochemical, luminescence, uHTS; inhibition, % at 10 µM; AID 2544, 2010; purified IAP, CDP-Star luminescence, 30 min; 0.12% of 330,000 active; Intestinal-type alkaline phosphatase (Homo sapiens), P09923;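 active = inhibition reaching a set limit with compound at 10 µM in the primary screen, cut at about 35% in these data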
bIAP inhibitor: bovine intestinal alkaline phosphatase inhibitors, primary screen, selectivity assay for TNAP inhibitor project, biochemical, bovine IAP, CDP-star luminescence. alkaline phosphatase, intestinal [Bos taurus]. purified bovine IAP, 30 min. inhibition, % at 20 µM. 190,000 tested, under 10 active;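 active = over 50% inhibition of intestinal alkaline phosphatase at 20 µM in the single-dose screen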
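Assay system: bovine IAP enzyme; medium: DEA buffer 100 mM, pH 9.8, with MgCl2 1.0 mM, ZnCl2 0.02 mM; doses: 20 µM single dose; incubation: enzyme reaction for 30 min at room temperature; detection: CDP-star luminescence signal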
Numbers stand for hits; - = inactive; . = no result shown. In the library only some 0.77% were active in any assay of this set; here they are far more common.

SMILES | mIAP inh | bIAP activator | mIAP activ | hIAP act | hIAP inh | bIAP inhibitor
Cc1nnc(NC(=O)c2ccc(S(=O)(=O)N3CCOCC3)cc2)s1 | - | . | - | - | - | .
COC(=O)c1ccc(N2NC(=O)/C(=C/c3cc(OC)c(OC)c(OC)c3)C2=O)cc1 | - | . | - | - | - | .
O=C(NC1CCCC1)c1cccc(S(=O)(=O)N2CCOCC2)c1 | - | . | - | - | - | .
FC(F)(F)c1cccc(NC(=S)NCc2ccc(Cl)cc2)c1 | - | - | 2.7 | - | - | -
Cc1cc(-c2nn(-c3ccccc3F)cc2CN2CCC(C(N)=O)CC2)c(C)s1 | - | - | - | - | - | -
Cc1ccc(OCC(=O)NNC(=O)c2cc(C)[nH]n2)cc1 | - | - | - | - | - | -
CCc1ccc(NC(=O)C(=S)NC2CCCCC2)cc1 | - | - | - | - | - | -
N/C(Cc1ccc(Cl)c(Cl)c1)=N\OC(=O)c1ccc(Br)o1 | - | . | - | - | - | .
Cc1ccc(-n2c(C)nnc2SCC(=O)NC2CCCC2)cc1 | - | . | - | - | - | .
O=C(O)COc1ccccc1Cc1ccccc1 | - | - | - | - | - | -
CC(C)(C)c1ccc(OCC(=O)Nc2ccc(-c3nc4cccnc4o3)cc2)cc1 | - | 2 | - | - | - | -
OC[C@@H]1[C@@H](c2ccc(Cl)cc2)C(c2ccccc2)=NN1c1ccccc1 | - | . | 2 | . | . | .
Cc1nn(-c2ccccc2)c(C)c1/C=C/C(=O)OCC(=O)Nc1ncc(Cl)cc1Cl | - | 11 | - | - | - | -
Cc1nc2cc(F)ccc2n1C1CCN(C(=O)c2c(F)cccc2F)CC1 | - | - | - | - | - | -
CCCCCCCNC(=O)C1(CC2CC(c3ccc(Cl)cc3)=NO2)CCN(C(=O)CCCCCBr)CC1 (centres undefined) | - | . | - | - | - | .
Nc1c(N2CCOCC2)cc(Cl)c2nonc12 | - | - | - | - | - | -
COc1ccc(N2CC(C(=O)N(C)CC(=O)Nc3ccc(Cl)c(C(F)(F)F)c3)CC2=O)c(OC)c1 (centres undefined) | - | . | - | - | - | .
COC(=O)c1cc(NC(=O)Nc2ccccc2)ccc1Cl | - | - | 2.5 | - | - | -
CCOC(=O)c1cc(-c2ccccc2)nn1CC1CC(c2ccc(OC)cc2)=NO1 (centres undefined) | - | . | - | - | - | .
CCCCCCc1ccc(N2C[C@H](CCCCC)[C@@H](CC(=O)NCc3ccccc3)C2=O)cc1 | - | . | 2.3 | - | - | .
CCCCCCCCC(=O)NC(NC(=S)N1CCOCC1)C(Cl)(Cl)Cl (centres undefined) | - | - | 3.4 | - | - | -
Cc1ccc2sc(N3CCN(CCNC(=O)c4ccco4)CC3)nc2c1C | - | . | - | - | - | .
O=C(Oc1c(Br)cc([N+](=O)[O-])cc1Br)c1cccnc1 | - | - | - | 2.33 | - | -
Cc1nc2c3ccccc3nc(NNC(=O)CCC(=O)N3CCN(c4ccccc4F)CC3)n2n1 | - | . | - | - | - | .
O=c1oc(-c2ccc(O)c(O)c2)cc2cccc(O)c12 | - | . | - | - | - | .
SMILES | mIAP inh | bIAP activator | mIAP activ | hIAP act | hIAP inh | bIAP inhibitor
COc1ccc(C(C)NC(=S)NCc2ccc(F)cc2)cc1OC (centres undefined) | - | . | - | - | - | .
CCCOc1ccc(N2C(=O)CC(N3CCC(c4nc5ccccc5o4)CC3)C2=O)cc1 (centres undefined) | - | - | - | - | - | -
CCN(CC(=O)Nc1ccc(N2CCOCC2)cc1)C(=O)COc1ccccc1OC | - | - | - | - | - | -
COc1cccc(C(=O)NC2CC3CCCC(C2)N3CC(=O)Nc2ccccc2C(F)(F)F)c1 (centres undefined) | - | . | - | - | - | .
CC(NC(=O)c1cc2cc(F)ccc2[nH]1)c1ccccc1 (centres undefined) | - | . | - | - | - | .
O=C(NC1CC2CCC(C1)N2Cc1nnnn1Cc1ccco1)NC12CC3CC(CC(C3)C1)C2 (centres undefined) | - | 3.4 | - | - | - | -
S=c1[nH]nc(-c2ccccc2)n1/N=C/C=C/c1ccco1 | 52.9 | - | - | - | - | -
COC(=O)N/N=C/c1ccc([N+](=O)[O-])o1 | - | - | - | - | - | -
O=C(COC(=O)c1ccc(S(=O)(=O)NCc2ccco2)cc1)Nc1ccccc1OC(F)F | - | 2.4 | - | - | - | -
Cc1cc(C)c2c(n1)nn1c(NCCCn3ccnc3)cc(C)nc21 | . | 2.3 | . | . | . | -
CCOC(=O)c1c(NC(=O)CN2CCCCC2)sc2c1CCC(C=O)=C2Cl | 48.6 | - | - | - | - | -
CCc1cc(Cn2nc(-c3ccccc3)cc2C(=O)NCc2cccs2)on1 | - | . | 3.58 | - | - | .
N#C/C(=C/c1ccc(-c2ccc(S(N)(=O)=O)cc2)o1)C(=O)Nc1ccccc1 | - | - | - | - | - | -
Cn1ncc2c(NNC(=O)c3ccc(O)cc3)ncnc21 | - | - | - | - | - | -
COc1cc(NC(=O)C(C)N2CCN(C(=O)C3CC3)CC2)cc(OC)c1 (centres undefined) | - | . | - | - | - | .
O=C(NCCN1CCCCC1)Nc1ccc(F)c(Cl)c1 | - | - | - | - | - | -
CCN1/C(=C\C=C2\C(=O)N(C)C(=S)N2C)Sc2ccccc21 | - | - | - | - | 37.3 | -
Cc1cc(C)cc(NC(=S)NCCSc2ccc(Cl)cc2)c1 | - | - | 2.3 | - | - | -
C=CC[C@H](CC(=O)NCCO)C(=O)N[C@@H](COC(=O)[C@@H](CC=C)Cc1ccc(F)cc1)Cc1ccccc1 | - | . | - | - | - | .
COc1cc(/C=c2\s/c(=C(/C#N)C(=O)N3CCCC3)n(-c3ccccc3)c2=O)ccc1O | 41.5 | - | - | - | - | .
Cc1ccc(C(NC(=O)NC(C)c2ccccc2)C(Cl)(Cl)Cl)cc1F (centres undefined) | - | - | 14 | - | - | -
COc1ccc(-c2nsc(SCC(=O)NCC3CCCO3)n2)cc1 (centres undefined) | - | - | - | - | - | -
